Calls of active or inactive are those of the source. No cut-off for these calls is given here.
Assays:
[1] = target: T1, ABHD12 (lysophosphatidylserine lipase) (Homo sapiens, UniProt Q8N2K0); experiment: Inhibition of human ABHD12 expressed in HEK293 cells assessed as residual activity at 10 uM preincubated for 30 mins followed by 1-AG substrate addition and measured after 90 to 120 mins by fluorometric assay relative to control; type: cell-based; conditions: HEK293 cells that express human ABHD12, probe 1-AG, read-out: Activity
T1 sequence (Q8N2K0 whole entry): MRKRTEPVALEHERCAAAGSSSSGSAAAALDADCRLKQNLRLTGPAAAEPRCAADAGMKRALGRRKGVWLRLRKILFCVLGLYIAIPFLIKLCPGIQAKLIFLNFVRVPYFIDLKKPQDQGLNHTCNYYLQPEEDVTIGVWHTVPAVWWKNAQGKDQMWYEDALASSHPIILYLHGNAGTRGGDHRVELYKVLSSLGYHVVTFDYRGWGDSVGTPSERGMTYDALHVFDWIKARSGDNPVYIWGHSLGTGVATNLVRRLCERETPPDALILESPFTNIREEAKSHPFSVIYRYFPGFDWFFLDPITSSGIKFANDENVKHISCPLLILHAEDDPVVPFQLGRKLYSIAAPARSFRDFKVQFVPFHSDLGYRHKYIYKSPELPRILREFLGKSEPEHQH
In short: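 Screened at 10 µM in lysates of HEK293 cells overexpressing human ABHD12, given as remaining hydrolase activity relative to control (mean ± SD, n=2-3).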

[2] = target: T2, Phosphatidylserine lipase ABHD16A (Homo sapiens) (UniProt O95870); experiment: Inhibition of human ABHD16A expressed in HEK293 cells assessed as residual activity at 10 uM preincubated for 30 mins followed by 1-LG substrate addition and measured after 90 to 120 mins by fluorometric assay relative to control; type: cell-based
T2 sequence (whole entry): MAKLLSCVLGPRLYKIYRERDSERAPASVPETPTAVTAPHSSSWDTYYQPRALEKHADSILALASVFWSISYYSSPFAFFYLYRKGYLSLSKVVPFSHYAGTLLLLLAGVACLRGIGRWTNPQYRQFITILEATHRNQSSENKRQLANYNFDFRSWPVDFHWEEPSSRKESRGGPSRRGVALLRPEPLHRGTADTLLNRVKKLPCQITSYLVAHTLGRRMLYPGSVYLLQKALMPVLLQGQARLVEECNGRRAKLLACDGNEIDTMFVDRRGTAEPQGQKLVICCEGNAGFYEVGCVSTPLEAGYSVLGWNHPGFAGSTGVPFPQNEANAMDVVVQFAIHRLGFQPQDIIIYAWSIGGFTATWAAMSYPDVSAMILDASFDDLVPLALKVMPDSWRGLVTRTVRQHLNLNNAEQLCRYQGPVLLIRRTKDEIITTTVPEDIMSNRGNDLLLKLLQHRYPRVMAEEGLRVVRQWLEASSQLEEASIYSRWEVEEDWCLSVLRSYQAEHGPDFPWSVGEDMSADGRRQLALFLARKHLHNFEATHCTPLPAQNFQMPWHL
In short: (§1)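 Lysates of HEK293 cells transiently overexpressing human ABHD16A were pretreated 30 min with DMSO (control) or inhibitor, then 1-LG substrate was added (25 µM final), and liberated glycerol was measured. The single-concentration screen was at 10 µM, reported as % control activity (mean ± SD, n=2-3). Dose-responses used four concentrations (0.1-100 µM), duplicate wells, two independent experiments.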

[3] = target: T2, Phosphatidylserine lipase ABHD16A (Homo sapiens); experiment: Potency index, ratio of tetrahydrolipstatin IC50 to compound IC50 for inhibition of ABHD16A (unknown origin)
[4] = target: T3, Phosphatidylserine lipase ABHD16A (Rattus norvegicus) (UniProt Q6MG55); experiment: Inhibition of TAMRA-FP binding to ABHD16A in rat cerebellar membranes at 1 uM preincubated for 1 hr followed by TAMRA-FP addition measured after 1 hr by fluorescence based ABPP analysis; type: cell membranes; conditions: Cerebellum, Membrane
T3 sequence (whole entry): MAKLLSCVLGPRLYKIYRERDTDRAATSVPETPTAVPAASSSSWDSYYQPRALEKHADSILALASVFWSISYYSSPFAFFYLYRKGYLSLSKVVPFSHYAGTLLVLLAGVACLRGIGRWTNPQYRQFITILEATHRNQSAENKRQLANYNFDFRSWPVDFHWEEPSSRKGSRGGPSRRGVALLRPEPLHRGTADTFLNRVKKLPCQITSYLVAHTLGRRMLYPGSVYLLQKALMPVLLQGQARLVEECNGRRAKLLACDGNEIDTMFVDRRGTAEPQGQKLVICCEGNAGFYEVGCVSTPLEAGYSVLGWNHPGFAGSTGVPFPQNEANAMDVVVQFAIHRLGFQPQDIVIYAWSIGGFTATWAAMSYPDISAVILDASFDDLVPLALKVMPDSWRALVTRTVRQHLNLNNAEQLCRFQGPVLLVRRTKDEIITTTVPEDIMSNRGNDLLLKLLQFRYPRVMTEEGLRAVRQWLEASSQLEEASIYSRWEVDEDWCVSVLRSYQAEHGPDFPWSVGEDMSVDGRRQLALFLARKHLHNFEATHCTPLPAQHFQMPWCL
In short: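 Competitive ABPP on rat cerebellar membrane proteome. Proteome was pretreated with inhibitor, then labeled with the serine hydrolase probe TAMRA-FP. Loss of labeling of the band migrating at ~63 kDa, assigned as ABHD16A, was the read-out.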

[5] = target: Acyl-protein thioesterase 2 (Rattus norvegicus) (UniProt Q9QYL8); experiment: Binding affinity to LYPLA2 in rat cerebellar membranes at 10 uM measured after 1 hr by fluorescence based ABPP analysis; type: cell membranes; conditions: Cerebellum, Membrane
In short: (§2)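 Competitive ABPP in rat cerebellar membrane proteome: the proteome was pretreated with inhibitor, then labelled with the TAMRA-FP probe, and loss of band labelling was read by fluorescence. Reversible test inhibitors were used at 20 and 200 µM.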

[6] = target: Acyl-protein thioesterase 1 (Rattus norvegicus) (UniProt P70470); experiment: Binding affinity to LYPLA1 in rat cerebellar membranes at 10 uM measured after 1 hr by fluorescence based ABPP analysis; type: cell membranes; conditions: Cerebellum, Membrane
[7] = target: T3, Phosphatidylserine lipase ABHD16A (Rattus norvegicus); experiment: Inhibition of TAMRA-FP binding to ABHD16A in rat cerebellar membranes at 10 uM preincubated for 1 hr followed by TAMRA-FP addition measured after 1 hr by fluorescence based ABPP analysis; type: cell membranes; conditions: Cerebellum, Membrane
[8] = target: T2, Phosphatidylserine lipase ABHD16A (Homo sapiens); experiment: Ratio of IC50 for reversible inhibition of human ABHD16A expressed in HEK293 cells to IC50 for inhibition of human ABHD16A expressed in HEK293 cells; type: cell-based
In short: (§3)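 Reversibility test: hABHD16A-HEK293 lysate treated with inhibitor was rapidly diluted 40-fold before substrate addition. Inhibitor range extended up to 1 mM, and potency was compared with the routine assay (30 min pretreatment, 1-LG hydrolysis, glycerol read-out). Mean ± SD from two independent experiments.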

[9] = target: T4, Phosphatidylserine lipase ABHD16A (Homo sapiens, UniProt O95870); experiment: Reversible inhibition of human ABHD16A expressed in HEK293 cells preincubated for 30 mins followed by 40 fold compound dilution and subsequent 1-LG substrate addition and measured at 30 mins time interval for 120 mins by fluorometric assay; type: cell-based; in short: as §3
T4 sequence (O95870 whole entry): T2 sequence (whole entry)

[10] = target: T4, Phosphatidylserine lipase ABHD16A; experiment: Inhibition of human ABHD16A expressed in HEK293 cells preincubated for 30 mins followed by 1-LG substrate addition and measured after 90 to 120 mins by fluorometric assay; type: cell-based; in short: as §1
[11] = target: T3, Phosphatidylserine lipase ABHD16A (Rattus norvegicus); experiment: Inhibition of TAMRA-FP binding to ABHD16A in rat cerebellar membranes at 200 uM preincubated for 1 hr followed by TAMRA-FP addition measured after 1 hr by fluorescence based ABPP analysis; type: cell membranes; conditions: Cerebellum, Membrane; in short: as §2
[12] = target: T2, Phosphatidylserine lipase ABHD16A (Homo sapiens); experiment: Inhibition of human ABHD16A expressed in HEK293 cells assessed as residual activity at 100 uM preincubated for 30 mins followed by 1-LG substrate addition and measured after 90 to 120 mins by fluorometric assay relative to control; type: cell-based; in short: as §1
[13] = target: T2, Phosphatidylserine lipase ABHD16A (Homo sapiens); experiment: Inhibition of TAMRA-FP binding to human ABHD16A expressed in HEK293 cells at 20 to 200 uM preincubated for 1 hr followed by TAMRA-FP addition measured after 1 hr by fluorescence based ABPP analysis; type: cell-based
[14] = target: T3, Phosphatidylserine lipase ABHD16A (Rattus norvegicus); experiment: Inhibition of TAMRA-FP binding to ABHD16A in rat cerebellar membranes preincubated for 1 hr followed by TAMRA-FP addition measured after 1 hr by fluorescence based ABPP analysis; type: cell membranes; conditions: Cerebellum, Membrane; in short: as §2

Acyl-protein thioesterase 2 (Rattus norvegicus), sequence (Q9QYL8 whole entry): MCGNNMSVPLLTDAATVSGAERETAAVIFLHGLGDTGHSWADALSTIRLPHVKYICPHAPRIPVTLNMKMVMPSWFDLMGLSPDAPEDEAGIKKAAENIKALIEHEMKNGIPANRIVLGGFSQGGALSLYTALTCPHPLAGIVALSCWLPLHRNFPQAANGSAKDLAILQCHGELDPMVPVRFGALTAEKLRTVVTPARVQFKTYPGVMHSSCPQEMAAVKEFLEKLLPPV
Acyl-protein thioesterase 1 (Rattus norvegicus), sequence (P70470 whole entry): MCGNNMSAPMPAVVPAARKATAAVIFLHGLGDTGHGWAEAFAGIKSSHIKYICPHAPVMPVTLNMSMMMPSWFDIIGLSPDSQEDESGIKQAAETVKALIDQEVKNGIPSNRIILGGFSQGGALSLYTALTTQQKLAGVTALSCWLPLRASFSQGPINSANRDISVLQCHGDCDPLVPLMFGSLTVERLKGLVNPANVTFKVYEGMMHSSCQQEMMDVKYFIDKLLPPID

| SMILES | activity at 10 µM [1] [%] | Activity [2] [%] | also measured |
| --- | --- | --- | --- |
| COC(=O)[C@]1(C)CCC[C@]2(C)c3cc(-c4csc(C)[n+]4C)c(C(C)C)cc3CC[C@@H]12 | 92.8 | 82.7 |  |
| CC(C)c1cc2c(cc1-c1cscn1)[C@@]1(C)CCC[C@@](C)(C(=O)O)[C@@H]1CC2 | 98.4 | 91.5 |  |
| CCCCCCCCCCCCCC1OC(=O)/C1=C\CCCCC(N)=O (configuration not stated) |  |  | Ratio IC50 [3]: 1.3 |
| CC(C)c1cc2c(cc1-c1cscn1)[C@@]1(C)CCC[C@@](C)(C(N)=O)[C@@H]1CC2 | 98.7 | 82.1 |  |
| COC(=O)[C@]1(C)CCC[C@]2(C)c3cc(-c4csc(-c5ccccc5Cl)n4)c(C(C)C)cc3CC[C@@H]12 | 101 | 86.6 |  |
| COC(=O)[C@]1(C)CCC[C@]2(C)c3cc(-c4csc(N)n4)c(C(C)C)cc3CC[C@@H]12 | 103 | 58.2 |  |
| CC[n+]1c(-c2cc3c(cc2C(C)C)CC[C@H]2[C@](C)(C(=O)OC)CCC[C@]32C)csc1C | 91.1 | 81.5 |  |
| COC(=O)[C@]1(C)CCC[C@]2(C)c3cc(-c4cscn4)c(C(C)C)cc3CC[C@@H]12 | 91.5 | 50.3 |  |
| COc1nn(-c2ccc(F)cc2)c(=O)o1 |  |  | inhibition [4]: Active; Ratio IC50 [3]: 5.3 |
| Cc1nc(-c2cc3c(cc2C(C)C)CC[C@H]2[C@](C)(C(=O)O)CCC[C@]32C)cs1 | 102 | 98.4 |  |
| CC(C)c1cc2c(cc1-c1cscn1)[C@@]1(C)CCC[C@@](C)(CO)[C@@H]1CC2 | 96.3 | 65.9 |  |
| Cc1nc(-c2cc3c(cc2C(C)C)CC[C@H]2[C@](C)(CO)CCC[C@]32C)cs1 | 98.7 | 66.3 |  |
| CCOC(=O)c1nc(-c2cc3c(cc2C(C)C)CC[C@H]2[C@](C)(C(=O)OC)CCC[C@]32C)cs1 | 73.8 | 48.7 |  |
| COC(=O)[C@]1(C)CCC[C@]2(C)c3cc(-c4csc(-c5ccccc5)n4)c(C(C)C)cc3CC[C@@H]12 | 89.8 | 73.8 |  |
| CC(C)c1cc2c(cc1-c1csc(N)n1)[C@@]1(C)CCC[C@@](C)(CO)[C@@H]1CC2 | 87.8 | 74.6 |  |
| Cc1nc(-c2cc3c(cc2C(C)C)CC[C@H]2[C@](C)(C(N)=O)CCC[C@]32C)cs1 | 99.6 | 80.6 |  |
| COC(=O)[C@]1(C)CCC[C@]2(C)c3cc(-c4csc(-c5ccc(Cl)cc5)n4)c(C(C)C)cc3CC[C@@H]12 | 96.6 | 99.3 |  |
| COC(=O)[C@]1(C)CCC[C@]2(C)c3cc(-c4csc[n+]4C)c(C(C)C)cc3CC[C@@H]12 | 91.1 | 80.1 |  |
| CC(C)c1cc2c(cc1-c1csc(N)n1)[C@@]1(C)CCC[C@@](C)(C(N)=O)[C@@H]1CC2 | 96.9 | 80 |  |
| CCCCCCCCCC[C@@H]1C(=O)O[C@H]1CCc1ccc(OC)c(OC)c1 [PALMOSTATIN B] |  |  | Activity [5]: Active; Activity [6]: Active; inhibition [7]: Active; Ratio IC50 [8]: 1.8; IC50 [9]: 0.057 µM; Ratio IC50 [3]: 1.7; IC50 [10]: 0.099 to 0.105 µM |
| CCCCCCCCCCC[C@@H](C[C@@H]1OC(=O)[C@H]1CCCCCC)OC(=O)[C@H](CC(C)C)NC=O |  |  | inhibition [7]: Active |
| CC(C)c1cc2c(cc1-c1cscn1)[C@@]1(C)CCC[C@@](C)(C(=O)OCCO)[C@@H]1CC2 | 77.8 | 62.9 |  |
| COC(=O)[C@]1(C)CCC[C@]2(C)c3cc(-c4csc(C#N)n4)c(C(C)C)cc3CC[C@@H]12 | 94.3 | 42.8 | Ratio IC50 [8]: 6.4; inhibition [11]: Active; IC50 [9]: 31.6 µM; Activity [12]: 25%; IC50 [10]: 4.9 to 5.2 µM; inhibition [13]: inactive |
| COC(=O)[C@]1(C)CCC[C@]2(C)c3cc(-c4csc(C)n4)c(C(C)C)cc3CC[C@@H]12 | 100 | 23 | inhibition [14]: Dose-dependent effect; Ratio IC50 [8]: 11.4; IC50 [9]: 41.1 µM; Activity [12]: 12%; IC50 [10]: 3.4 to 3.6 µM |
